Laboratory results published in ChEMBL document CHEMBL2331236, “Synthesis and biological evaluation of 1-(2-hydroxy-3-phenyloxypropyl)piperazine derivatives as T-type calcium channel blockers” (Bioorg Med Chem Lett, 2013).

tested on: not listed separately; experiment: Terminal half life in ICR mouse brain at 10 mg/kg, po; type: ADME, organism-based; parameters: dose 10 mg/kg, route oral; conditions: read-out: beta t1/2
Summary of the method: (§1)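 ICR mice were dosed orally at 10 mg/kg, with n = 3 per time point. Plasma and brain concentrations were followed over time. Cmax, Tmax, AUClast, AUC0-∞ and terminal half-life were taken from the concentration–time profiles, and values are means.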

SMILES	half-life
COc1cccc(N2CCN(C[C@H](O)COc3ccc(C(F)(F)F)cc3)CC2)c1	474 min
O[C@H](COc1ccc(C(F)(F)F)cc1)CN1CCN(Cc2c(F)cccc2Cl)CC1	186 min

tested on: HEK293; experiment: Selectivity ratio of IC50 for human ERG to IC50 for alpha-1G calcium channel in human HEK293 cells; type: cell-based; conditions: not given

SMILES	Ratio IC50
COc1cccc(N2CCN(C[C@H](O)COc3ccc(C(F)(F)F)cc3)CC2)c1	8.5
O[C@H](COc1ccc(F)cc1)CN1CCN(Cc2ccc(Cl)cc2)CC1	0.87
O[C@H](COc1ccc(Cl)cc1)CN1CCN(Cc2c(F)cccc2Cl)CC1	1.46
O[C@H](COc1ccc(F)cc1)CN1CCN(Cc2ccc(Cl)c(Cl)c2)CC1	1.26
COc1ccccc1N1CCN(C[C@@H](O)COc2ccc(C(F)(F)F)cc2)CC1	2.21
O[C@H](COc1ccc(C(F)(F)F)cc1)CN1CCN(Cc2c(F)cccc2Cl)CC1	18.4
O[C@@H](COc1ccc(C(F)(F)F)cc1)CN1CCN(Cc2ccc(Cl)c(Cl)c2)CC1	7.24
O[C@@H](COc1ccc(F)cc1)CN1CCN(Cc2ccc(Cl)c(Cl)c2)CC1	8.7

tested on: Brain; experiment: AUC (0 to infinity) in ICR mouse brain at 10 mg/kg, po; type: ADME, organism-based; parameters: dose 10 mg/kg, route oral, time infinity; conditions: in vivo; summary of the method: as §1

SMILES	AUC
COc1cccc(N2CCN(C[C@H](O)COc3ccc(C(F)(F)F)cc3)CC2)c1	686.6 µg·min/g

tested on: not listed separately; experiment: Terminal half life in ICR mouse plasma at 10 mg/kg, po; type: ADME, organism-based; parameters: dose 10 mg/kg, route oral; conditions: read-out: beta t1/2; summary of the method: as §1

SMILES	half-life
COc1cccc(N2CCN(C[C@H](O)COc3ccc(C(F)(F)F)cc3)CC2)c1	102 min
O[C@H](COc1ccc(C(F)(F)F)cc1)CN1CCN(Cc2c(F)cccc2Cl)CC1	56.5 min

tested on: not listed separately; experiment: AUC (0 to infinity) in ICR mouse plasma at 10 mg/kg, po; type: ADME, organism-based; parameters: time infinity, dose 10 mg/kg, route oral; conditions: not given; summary of the method: as §1

SMILES	AUC(0-inf)
COc1cccc(N2CCN(C[C@H](O)COc3ccc(C(F)(F)F)cc3)CC2)c1	3300 ng·h/mL
O[C@H](COc1ccc(C(F)(F)F)cc1)CN1CCN(Cc2c(F)cccc2Cl)CC1	276 ng·h/mL

tested on: not listed separately; experiment: Tmax in ICR mouse plasma at 10 mg/kg, po; type: ADME, organism-based; parameters: dose 10 mg/kg, route oral; conditions: not given; summary of the method: as §1

SMILES	Tmax
COc1cccc(N2CCN(C[C@H](O)COc3ccc(C(F)(F)F)cc3)CC2)c1	15 min
O[C@H](COc1ccc(C(F)(F)F)cc1)CN1CCN(Cc2c(F)cccc2Cl)CC1	15 min

tested on: not listed separately; experiment: Cmax in ICR mouse plasma at 10 mg/kg, po; type: ADME, organism-based; parameters: dose 10 mg/kg, route oral; conditions: not given; summary of the method: as §1

SMILES	Cmax
COc1cccc(N2CCN(C[C@H](O)COc3ccc(C(F)(F)F)cc3)CC2)c1	1570 ng/mL
O[C@H](COc1ccc(C(F)(F)F)cc1)CN1CCN(Cc2c(F)cccc2Cl)CC1	197 ng/mL

target: Voltage-gated inwardly rectifying potassium channel KCNH2 (Homo sapiens, UniProt Q12809); experiment: Inhibition of human ERG; conditions: not given
Sequence (Q12809 whole entry): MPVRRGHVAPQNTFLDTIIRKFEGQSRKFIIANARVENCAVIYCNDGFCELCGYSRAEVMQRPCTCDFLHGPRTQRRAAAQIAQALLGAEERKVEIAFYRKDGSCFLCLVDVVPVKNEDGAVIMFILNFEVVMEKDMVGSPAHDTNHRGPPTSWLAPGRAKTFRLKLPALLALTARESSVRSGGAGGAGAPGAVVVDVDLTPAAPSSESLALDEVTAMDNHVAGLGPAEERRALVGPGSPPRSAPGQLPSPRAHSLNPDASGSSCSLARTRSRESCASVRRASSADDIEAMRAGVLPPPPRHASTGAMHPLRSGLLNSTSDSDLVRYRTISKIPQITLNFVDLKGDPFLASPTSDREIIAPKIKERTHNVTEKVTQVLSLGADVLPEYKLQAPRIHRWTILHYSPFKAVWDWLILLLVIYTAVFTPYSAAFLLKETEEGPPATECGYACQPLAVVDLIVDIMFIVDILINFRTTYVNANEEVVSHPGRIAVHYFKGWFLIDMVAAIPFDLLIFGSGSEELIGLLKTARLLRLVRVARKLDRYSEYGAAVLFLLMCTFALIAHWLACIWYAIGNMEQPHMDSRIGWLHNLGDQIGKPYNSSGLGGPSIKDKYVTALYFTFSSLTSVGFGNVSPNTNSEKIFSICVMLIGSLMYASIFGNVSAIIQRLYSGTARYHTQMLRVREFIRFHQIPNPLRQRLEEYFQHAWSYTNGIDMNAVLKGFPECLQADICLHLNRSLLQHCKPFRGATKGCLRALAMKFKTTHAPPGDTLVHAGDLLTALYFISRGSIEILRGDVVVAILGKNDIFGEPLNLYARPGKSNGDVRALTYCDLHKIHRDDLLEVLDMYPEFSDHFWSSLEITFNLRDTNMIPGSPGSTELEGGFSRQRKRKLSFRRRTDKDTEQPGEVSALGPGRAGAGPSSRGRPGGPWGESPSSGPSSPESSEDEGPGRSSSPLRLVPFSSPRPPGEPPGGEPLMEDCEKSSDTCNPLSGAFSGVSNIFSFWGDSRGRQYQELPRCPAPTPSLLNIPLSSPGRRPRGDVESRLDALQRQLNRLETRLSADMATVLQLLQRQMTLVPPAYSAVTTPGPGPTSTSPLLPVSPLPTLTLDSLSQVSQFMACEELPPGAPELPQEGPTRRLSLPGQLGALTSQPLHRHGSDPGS

SMILES	IC50
COc1cccc(N2CCN(C[C@H](O)COc3ccc(C(F)(F)F)cc3)CC2)c1	4080 nM
O[C@H](COc1ccc(F)cc1)CN1CCN(Cc2ccc(Cl)cc2)CC1	1350 nM
O[C@H](COc1ccc(Cl)cc1)CN1CCN(Cc2c(F)cccc2Cl)CC1	2070 nM
O[C@H](COc1ccc(F)cc1)CN1CCN(Cc2ccc(Cl)c(Cl)c2)CC1	290 nM
COc1ccccc1N1CCN(C[C@@H](O)COc2ccc(C(F)(F)F)cc2)CC1	3950 nM
O[C@H](COc1ccc(C(F)(F)F)cc1)CN1CCN(Cc2c(F)cccc2Cl)CC1	14000 nM
O[C@@H](COc1ccc(C(F)(F)F)cc1)CN1CCN(Cc2ccc(Cl)c(Cl)c2)CC1	9200 nM
O[C@@H](COc1ccc(F)cc1)CN1CCN(Cc2ccc(Cl)c(Cl)c2)CC1	870 nM

tested on: not listed separately; experiment: Cmax in ICR mouse brain at 10 mg/kg, po; type: ADME, organism-based; parameters: dose 10 mg/kg, route oral; conditions: not given; summary of the method: as §1

SMILES	Cmax
COc1cccc(N2CCN(C[C@H](O)COc3ccc(C(F)(F)F)cc3)CC2)c1	4660 ng/mL
O[C@H](COc1ccc(C(F)(F)F)cc1)CN1CCN(Cc2c(F)cccc2Cl)CC1	870 ng/mL

tested on: not listed separately; experiment: AUClast in ICR mouse plasma at 10 mg/kg, po; type: ADME, organism-based; parameters: time 0 - last, dose 10 mg/kg, route oral; conditions: not given; summary of the method: as §1

SMILES	AUC(0-t)
COc1cccc(N2CCN(C[C@H](O)COc3ccc(C(F)(F)F)cc3)CC2)c1	3140 ng·h/mL
O[C@H](COc1ccc(C(F)(F)F)cc1)CN1CCN(Cc2c(F)cccc2Cl)CC1	260 ng·h/mL

target: T1, Voltage-dependent T-type calcium channel subunit alpha-1G (Homo sapiens, UniProt O43497); experiment: Inhibition of alpha-1G calcium channel in human HEK293 cells by whole-cell patch-clamp method; type: cell-based; conditions: not given
Summary of the method: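 Whole-cell recordings used α1G T-type channels. Pipette solution (mM): 130 KCl, 11 EGTA, 5 Mg-ATP, 10 HEPES, pH 7.4. Bath (mM): 140 NaCl, 2 CaCl2, 10 HEPES, 10 glucose, pH 7.4. Currents were evoked every 15 s by a 50 ms step from −100 to −30 mV. IC50 for peak-current inhibition came from dose-response curve fitting of raw data.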

T1 sequence (O43497 whole entry): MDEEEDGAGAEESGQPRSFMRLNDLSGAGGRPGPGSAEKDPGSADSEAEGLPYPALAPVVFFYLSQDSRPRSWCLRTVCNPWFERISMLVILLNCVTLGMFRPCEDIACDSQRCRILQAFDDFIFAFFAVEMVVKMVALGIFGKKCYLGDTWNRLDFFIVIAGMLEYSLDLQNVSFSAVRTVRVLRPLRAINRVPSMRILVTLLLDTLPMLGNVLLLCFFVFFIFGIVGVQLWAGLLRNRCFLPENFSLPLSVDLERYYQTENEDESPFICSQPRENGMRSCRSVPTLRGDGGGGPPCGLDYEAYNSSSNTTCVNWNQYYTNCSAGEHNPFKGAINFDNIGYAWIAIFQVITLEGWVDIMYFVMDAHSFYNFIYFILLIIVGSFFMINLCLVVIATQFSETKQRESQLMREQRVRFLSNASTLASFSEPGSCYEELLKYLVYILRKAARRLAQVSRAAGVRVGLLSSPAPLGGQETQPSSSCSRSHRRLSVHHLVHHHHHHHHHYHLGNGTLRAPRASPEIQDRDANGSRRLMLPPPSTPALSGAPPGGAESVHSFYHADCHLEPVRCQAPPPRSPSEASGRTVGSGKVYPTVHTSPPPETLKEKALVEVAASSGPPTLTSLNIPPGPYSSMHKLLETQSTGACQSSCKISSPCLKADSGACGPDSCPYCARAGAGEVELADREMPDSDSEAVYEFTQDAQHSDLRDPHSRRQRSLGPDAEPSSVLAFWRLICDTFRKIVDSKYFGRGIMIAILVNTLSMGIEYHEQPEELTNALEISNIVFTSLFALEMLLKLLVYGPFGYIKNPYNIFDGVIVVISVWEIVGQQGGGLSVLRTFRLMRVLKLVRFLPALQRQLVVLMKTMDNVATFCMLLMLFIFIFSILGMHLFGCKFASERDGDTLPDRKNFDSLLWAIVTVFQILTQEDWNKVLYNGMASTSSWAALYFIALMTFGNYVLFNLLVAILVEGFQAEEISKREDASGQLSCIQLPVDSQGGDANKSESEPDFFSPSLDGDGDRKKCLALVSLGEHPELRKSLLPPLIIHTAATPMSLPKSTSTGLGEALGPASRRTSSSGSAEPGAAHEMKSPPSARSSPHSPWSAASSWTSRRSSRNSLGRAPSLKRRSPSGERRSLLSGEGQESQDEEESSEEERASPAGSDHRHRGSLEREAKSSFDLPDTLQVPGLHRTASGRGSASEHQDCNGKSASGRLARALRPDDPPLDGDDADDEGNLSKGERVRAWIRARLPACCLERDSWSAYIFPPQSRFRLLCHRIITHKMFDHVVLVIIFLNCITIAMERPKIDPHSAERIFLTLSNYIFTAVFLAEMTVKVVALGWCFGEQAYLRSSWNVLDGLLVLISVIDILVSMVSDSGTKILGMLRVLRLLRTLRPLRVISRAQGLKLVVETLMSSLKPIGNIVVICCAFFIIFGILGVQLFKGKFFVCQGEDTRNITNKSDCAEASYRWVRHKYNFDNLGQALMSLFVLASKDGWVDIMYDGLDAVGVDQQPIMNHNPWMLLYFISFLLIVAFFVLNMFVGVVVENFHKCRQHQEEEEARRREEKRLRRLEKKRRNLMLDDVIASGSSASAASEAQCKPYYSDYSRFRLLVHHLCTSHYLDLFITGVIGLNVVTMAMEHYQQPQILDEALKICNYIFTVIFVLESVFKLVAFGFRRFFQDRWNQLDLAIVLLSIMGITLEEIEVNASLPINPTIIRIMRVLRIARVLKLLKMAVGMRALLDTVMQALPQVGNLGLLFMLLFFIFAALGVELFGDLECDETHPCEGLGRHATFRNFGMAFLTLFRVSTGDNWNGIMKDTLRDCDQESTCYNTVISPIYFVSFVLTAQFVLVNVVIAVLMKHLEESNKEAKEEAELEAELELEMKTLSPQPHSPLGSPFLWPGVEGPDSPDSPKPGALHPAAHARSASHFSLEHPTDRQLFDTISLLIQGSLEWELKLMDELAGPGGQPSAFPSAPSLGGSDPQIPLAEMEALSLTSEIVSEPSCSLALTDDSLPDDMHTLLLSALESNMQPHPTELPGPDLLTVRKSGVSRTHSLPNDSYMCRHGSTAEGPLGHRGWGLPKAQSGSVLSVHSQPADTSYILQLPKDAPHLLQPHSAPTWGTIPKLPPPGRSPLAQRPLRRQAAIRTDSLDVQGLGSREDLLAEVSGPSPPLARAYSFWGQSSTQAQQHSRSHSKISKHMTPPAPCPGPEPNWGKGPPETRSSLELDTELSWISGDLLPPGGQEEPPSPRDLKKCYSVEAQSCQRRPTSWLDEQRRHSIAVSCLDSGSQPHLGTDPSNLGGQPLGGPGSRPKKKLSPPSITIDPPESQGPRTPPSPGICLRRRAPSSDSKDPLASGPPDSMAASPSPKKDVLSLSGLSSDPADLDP

SMILES	IC50
COc1cccc(N2CCN(C[C@H](O)COc3ccc(C(F)(F)F)cc3)CC2)c1	480 nM
O[C@H](COc1ccc(F)cc1)CN1CCN(Cc2ccc(Cl)cc2)CC1	1560 nM
COc1cccc(N2CCN(C[C@@H](O)COc3ccc(F)cc3)CC2)c1	12000 nM
O[C@H](COc1ccc(C(F)(F)F)cc1)CN1CCN(c2ccc(F)cc2)CC1	15500 nM
O[C@H](COc1ccc(Cl)cc1)CN1CCN(Cc2c(F)cccc2Cl)CC1	1420 nM
O[C@H](COc1ccc(C(F)(F)F)cc1)CN1CCN(Cc2ccc(Cl)cc2)CC1	4230 nM
O[C@H](COc1ccc(F)cc1)CN1CCN(Cc2c(F)cccc2Cl)CC1	11400 nM
O[C@H](COc1ccc(F)cc1)CN1CCN(Cc2ccc(Cl)c(Cl)c2)CC1	230 nM
COc1ccccc1N1CCN(C[C@@H](O)COc2ccc(C(F)(F)F)cc2)CC1	1790 nM
O[C@H](COc1ccc(F)cc1)CN1CCN(Cc2cccc(Cl)c2)CC1	2580 nM
O[C@@H](COc1ccc(F)cc1)CN1CCN(Cc2c(F)cccc2Cl)CC1	12300 nM
O[C@H](COc1ccc(Cl)cc1)CN1CCN(Cc2ccc(Cl)cc2)CC1	1080 nM
O[C@@H](COc1ccc(F)cc1)CN1CCN(Cc2cccc(Cl)c2)CC1	2100 nM
O[C@H](COc1ccc(C(F)(F)F)cc1)CN1CCN(Cc2c(F)cccc2Cl)CC1	760 nM
O[C@@H](COc1ccc(C(F)(F)F)cc1)CN1CCN(Cc2ccc(Cl)c(Cl)c2)CC1	1270 nM
O[C@@H](COc1ccc(F)cc1)CN1CCN(Cc2ccc(Cl)c(Cl)c2)CC1	100 nM

target: T1, Voltage-dependent T-type calcium channel subunit alpha-1G; experiment: Inhibition of alpha-1G calcium channel in human HEK293 cells at 10 uM by FDSS6000 fluorescence-based assay; conditions: not given

SMILES	inhibition
O[C@H](COc1ccc(Cl)cc1)CN1CCN(c2ccc(F)cc2)CC1	28.3%
O[C@@H](COc1ccc(C(F)(F)F)cc1)CN1CCN(Cc2c(F)cccc2Cl)CC1	44.6%
COc1cccc(N2CCN(C[C@H](O)COc3ccc(C(F)(F)F)cc3)CC2)c1	68.5%
O[C@H](COc1ccc(C(F)(F)F)cc1)CN1CCN(Cc2ccccc2F)CC1	48.6%
O[C@@H](COc1ccc(C(F)(F)F)cc1)CN1CCN(Cc2cccc(Cl)c2)CC1	43.1%
O[C@@H](COc1ccc(Cl)cc1)CN1CCN(Cc2cccc(Cl)c2)CC1	46%
O[C@H](COc1ccc(Cl)cc1)CN1CCN(Cc2ccccc2F)CC1	41.5%
O[C@H](COc1ccc(F)cc1)CN1CCN(Cc2ccc(Cl)cc2)CC1	65.8%
O[C@H](COc1ccc(F)cc1)CN1CCN(c2ccccc2F)CC1	42%
COc1cccc(N2CCN(C[C@@H](O)COc3ccc(F)cc3)CC2)c1	61.3%
COc1ccccc1N1CCN(C[C@H](O)COc2ccc(C(F)(F)F)cc2)CC1	50.8%
O[C@@H](COc1ccc(Cl)cc1)CN1CCN(Cc2c(F)cccc2Cl)CC1	40.9%
O[C@H](COc1ccc(Cl)cc1)CN1CCN(c2ccccc2F)CC1	35.9%
O[C@@H](COc1ccc(Cl)cc1)CN1CCN(Cc2ccc(Cl)c(Cl)c2)CC1	48.6%
O[C@H](COc1ccc(C(F)(F)F)cc1)CN1CCN(c2ccc(F)cc2)CC1	59.2%
O[C@H](COc1ccc(Cl)cc1)CN1CCN(Cc2c(F)cccc2Cl)CC1	54.4%
O[C@H](COc1ccc(C(F)(F)F)cc1)CN1CCN(Cc2ccc(Cl)cc2)CC1	56.6%
O[C@H](COc1ccc(F)cc1)CN1CCN(Cc2c(F)cccc2Cl)CC1	62.1%
O[C@H](COc1ccc(F)cc1)CN1CCN(Cc2ccc(Cl)c(Cl)c2)CC1	64.2%
COc1ccccc1N1CCN(C[C@@H](O)COc2ccc(C(F)(F)F)cc2)CC1	56.2%
O[C@H](COc1ccc(F)cc1)CN1CCN(Cc2cccc(Cl)c2)CC1	65.8%
O[C@@H](COc1ccc(F)cc1)CN1CCN(Cc2c(F)cccc2Cl)CC1	56.5%
O[C@H](COc1ccc(Cl)cc1)CN1CCN(Cc2ccc(Cl)cc2)CC1	56.5%
O[C@@H](COc1ccc(F)cc1)CN1CCN(Cc2cccc(Cl)c2)CC1	61.1%
O[C@H](COc1ccc(C(F)(F)F)cc1)CN1CCN(Cc2c(F)cccc2Cl)CC1	55.1%
O[C@@H](COc1ccc(C(F)(F)F)cc1)CN1CCN(Cc2ccc(Cl)c(Cl)c2)CC1	38.8%
O[C@@H](COc1ccc(F)cc1)CN1CCN(Cc2ccc(Cl)c(Cl)c2)CC1	69.5%

tested on: not listed separately; experiment: Tmax in ICR mouse brain at 10 mg/kg, po; type: ADME, organism-based; parameters: dose 10 mg/kg, route oral; conditions: not given; summary of the method: as §1

SMILES	Tmax
COc1cccc(N2CCN(C[C@H](O)COc3ccc(C(F)(F)F)cc3)CC2)c1	15 min
O[C@H](COc1ccc(C(F)(F)F)cc1)CN1CCN(Cc2c(F)cccc2Cl)CC1	30 min

tested on: Brain; experiment: (§2) AUClast in ICR mouse brain at 10 mg/kg, po; type: ADME, organism-based; parameters: time 0 - last, dose 10 mg/kg, route oral; conditions: in vivo; summary of the method: as §1

SMILES	AUClast
O[C@H](COc1ccc(C(F)(F)F)cc1)CN1CCN(Cc2c(F)cccc2Cl)CC1	119.1 µg·min/g

tested on: not listed separately; experiment: as §2; type: ADME, organism-based; parameters: time 0 - last, dose 10 mg/kg, route oral; conditions: ICR, brain; summary of the method: as §1

SMILES	AUC(0-t)
COc1cccc(N2CCN(C[C@H](O)COc3ccc(C(F)(F)F)cc3)CC2)c1	8290 ng·h/mL

tested on: not listed separately; experiment: Oral bioavailability in ICR mouse at 10 mg/kg; type: ADME, organism-based; conditions: in vivo

SMILES	bioavailability
COc1cccc(N2CCN(C[C@H](O)COc3ccc(C(F)(F)F)cc3)CC2)c1	67.2%
O[C@H](COc1ccc(C(F)(F)F)cc1)CN1CCN(Cc2c(F)cccc2Cl)CC1	9.94%

tested on: not listed separately; experiment: Ratio of AUC in brain to AUC in plasma of ICR mouse at 10 mg/kg, po; type: ADME, organism-based; parameters: dose 10 mg/kg, route oral; conditions: not given
Summary of the method: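 ICR mice dosed orally at 10 mg/kg; plasma and brain sampled over time (n = 3 per time point). AUC (taken as dose/clearance) computed for each matrix from mean concentration–time profiles; brain-to-plasma ratio reported as AUCbrain/AUCplasma […], from mean values.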

SMILES	Kp
COc1cccc(N2CCN(C[C@H](O)COc3ccc(C(F)(F)F)cc3)CC2)c1	3.46
O[C@H](COc1ccc(C(F)(F)F)cc1)CN1CCN(Cc2c(F)cccc2Cl)CC1	7.63
